From ChEMBL document CHEMBL1649383, “Mode of action of epoxyphomalins A and B and characterization of related metabolites from the marine-derived fungus Paraconiothyrium sp” (J Nat Prod, 2010)
In brackets after ≈: the same amount, converted by molar mass.

Legend:
[1] = Cytotoxicity against human LXFA 629L cells at 1 ug/ml relative to control; assay type: functional
[2] = Cytotoxicity against human LXFL 529L cells at 0.01 ug/ml relative to control; assay type: functional
[3] = tested on: PANC-1; assay: Cytotoxicity against human PANC1 cells at 0.1 ug/ml relative to control; assay type: functional
[4] = tested on: PANC-1; assay: Cytotoxicity against human PANC1 cells at 10 ug/ml relative to control; assay type: functional
[5] = Cytotoxicity against human MEXF 394NL cells at 0.01 ug/ml relative to control; assay type: functional
[6] = Cytotoxicity against human OVXF 1619L cells at 10 ug/ml relative to control; assay type: functional
[7] = Cytotoxicity against human MAXF 401NL cells at 10 ug/ml relative to control; assay type: functional
[8] = tested on: DU-145; assay: Cytotoxicity against human DU145 cells at 0.001 ug/ml relative to control; assay type: functional
[9] = Cytotoxicity against human BXF 1218L cells at 10 ug/ml relative to control; assay type: functional
[10] = tested on: HT-29; assay: Cytotoxicity against human HT-29 cells at 10 ug/ml relative to control; assay type: functional
[11] = Cytotoxicity against human OVXF 899L cells at 0.01 ug/ml relative to control; assay type: functional
[12] = tested on: CWR22R; assay: Cytotoxicity against human 22Rv1 cells at 10 ug/ml relative to control; assay type: functional
[13] = Cytotoxicity against human CNXF 498NL cells at 1 ug/ml relative to control; assay type: functional
[14] = Cytotoxicity against human CNXF 498NL cells; assay type: functional, cell-based
Summary of the method: (§1)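 Monolayer cell survival and proliferation assay, run within a panel of 36 human tumor cell lines; IC50 determined per cell line.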

[15] = Cytotoxicity against human PC3M cells at 0.01 ug/ml relative to control; assay type: functional, PC-3M
[16] = Cytotoxicity against human UXF 1138L cells at 0.1 ug/ml relative to control; assay type: functional
[17] = tested on: OVCAR-3; assay: Cytotoxicity against human OVCAR3 cells at 10 ug/ml relative to control; assay type: functional
[18] = tested on: MCF7; assay: Cytotoxicity against human MCF7 cells; assay type: functional, cell-based
Summary of the method: (§2)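 Monolayer cell survival and proliferation assay run across a panel of 36 human tumour cell lines; IC50 values determined.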

[19] = tested on: LNCaP; assay: Cytotoxicity against human LNCAP cells; assay type: functional, cell-based; summary of the method: as §2
[20] = Cytotoxicity against human PAXF 1657L cells at 1 ug/ml relative to control; assay type: functional
[21] = Cytotoxicity against human PC3M cells at 1 ug/ml relative to control; assay type: functional, PC-3M
[22] = Cytotoxicity against human PAXF 1657L cells at 0.001 ug/ml relative to control; assay type: functional
[23] = Cytotoxicity against human MAXF 401NL cells at 0.01 ug/ml relative to control; assay type: functional
[24] = Cytotoxicity against human BXF 1218L cells at 1 ug/ml relative to control; assay type: functional
[25] = tested on: T-24; assay: Cytotoxicity against human T24 cells at 10 ug/ml relative to control; assay type: functional
[26] = Cytotoxicity against human HNXF 536L cells at 1 ug/ml relative to control; assay type: functional
[27] = tested on: LNCaP; assay: Cytotoxicity against human LNCAP cells at 0.1 ug/ml relative to control; assay type: functional
[28] = Cytotoxicity against human MEXF 514L cells; assay type: functional, cell-based
Summary of the method: (§3)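 Monolayer cell survival and proliferation assay run across a panel of 36 human tumor cell lines, with IC50 determined from the resulting growth data.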

[29] = Cytotoxicity against human HNXF 536L cells at 0.01 ug/ml relative to control; assay type: functional
[30] = tested on: HCT-116; assay: Cytotoxicity against human HCT116 cells at 1 ug/ml relative to control; assay type: functional
[31] = Cytotoxicity against human MEXF 462NL cells at 0.001 ug/ml relative to control; assay type: functional
[32] = Cytotoxicity against human OVXF 1619L cells at 0.001 ug/ml relative to control; assay type: functional
[33] = Cytotoxicity against human MAXF 401NL cells at 0.001 ug/ml relative to control; assay type: functional
[34] = tested on: HT-29; assay: Cytotoxicity against human HT-29 cells at 0.001 ug/ml relative to control; assay type: functional
[35] = Cytotoxicity against human LXFA 526L cells at 0.01 ug/ml relative to control; assay type: functional
[36] = tested on: NCI-H460; assay: Cytotoxicity against human H460 cells at 0.001 ug/ml relative to control; assay type: functional
[37] = tested on: T-24; assay: Cytotoxicity against human T24 cells at 1 ug/ml relative to control; assay type: functional
[38] = tested on: HT-29; assay: Cytotoxicity against human HT-29 cells at 0.01 ug/ml relative to control; assay type: functional
[39] = Cytotoxicity against human GXF251L cells; assay type: functional, cell-based; conditions: GXF 251L; summary of the method: as §1
[40] = Cytotoxicity against human LXFA 629L cells at 0.1 ug/ml relative to control; assay type: functional
[41] = Cytotoxicity against human PC3M cells; assay type: functional, cell-based; conditions: PC-3M; summary of the method: as §3
[42] = Cytotoxicity against human GXF251L cells at 1 ug/ml relative to control; assay type: functional
[43] = Cytotoxicity against human PXF 1752L cells at 0.001 ug/ml relative to control; assay type: functional
[44] = Cytotoxicity against human HNXF 536L cells; assay type: functional, cell-based; summary of the method: as §1
[45] = Cytotoxicity against human PXF 1752L cells at 1 ug/ml relative to control; assay type: functional
[46] = Cytotoxicity against human OVXF 1619L cells at 0.01 ug/ml relative to control; assay type: functional
[47] = tested on: MCF7; assay: Cytotoxicity against human MCF7 cells at 10 ug/ml relative to control; assay type: functional
[48] = Cytotoxicity against human GXF251L cells at 10 ug/ml relative to control; assay type: functional
[49] = Cytotoxicity against human MEXF 276L cells at 1 ug/ml relative to control; assay type: functional, MEXF276L
[50] = tested on: SF-268; assay: Cytotoxicity against human SF268 cells at 1 ug/ml relative to control; assay type: functional
[51] = Cytotoxicity against human LXFA 289L cells; assay type: functional, cell-based; summary of the method: as §2
[52] = tested on: DU-145; assay: Cytotoxicity against human DU145 cells; assay type: functional, cell-based; summary of the method: as §1
[53] = Cytotoxicity against human LXFL 1121L cells at 1 ug/ml relative to control; assay type: functional
[54] = Cytotoxicity against human MEXF 394NL cells at 10 ug/ml relative to control; assay type: functional
[55] = Cytotoxicity against human LXFA 526L cells; assay type: functional, cell-based; summary of the method: as §2

## C=C1[C@@H](O)[C@H]2O[C@@]2(C[C@H]2C(C)=CC[C@H]3C(C)(C)CCC[C@]23C)[C@@H](O)[C@H]1O [EPOXYPHOLAMIN D]
[1]
  Activity: 53%
[2]
  Activity: 99%
[3]
  Activity: 97%
[4]
  Activity: 7%
[5]
  Activity: 85%
[6]
  Activity: 10%
[7]
  Activity: 12%
[8]
  Activity: 91%
[9]
  Activity: 17%
[10]
  Activity: 1%
[11]
  Activity: 104%
[12]
  Activity: 11%
[13]
  Activity: 55%
[14]
  IC50: 3.45 µM
  IC70: 3.09 µg/mL (≈ 8.53 µM)
  IC90: 7.63 µg/mL (≈ 21 µM)
[15]
  Activity: 101%
[16]
  Activity: 99%
[17]
  Activity: 13%
[18]
  IC50: 5.32 µM
  IC70: 4.01 µg/mL (≈ 11.1 µM)
  IC90: 8.33 µg/mL (≈ 23 µM)
[19]
  IC50: 17 µM
  IC70: 9.38 µg/mL (≈ 25.9 µM)
  IC90: 14.3 µg/mL (≈ 39.5 µM)
[20]
  Activity: 73%
[21]
  Activity: 18%
[22]
  Activity: 100%
[23]
  Activity: 110%
[24]
  Activity: 29%
[25]
  Activity: 7%
[26]
  Activity: 88%
[27]
  Activity: 103%
[28]
  IC50: 11.6 µM
  IC70: 6.57 µg/mL (≈ 18.1 µM)
  IC90: 10.2 µg/mL (≈ 28.2 µM)
[29]
  Activity: 76%
[30]
  Activity: 87%
[31]
  Activity: 133%
[32]
  Activity: 122%
[33]
  Activity: 106%
[34]
  Activity: 97%
[35]
  Activity: 104%
[36]
  Activity: 107%
[37]
  Activity: 126%
[38]
  Activity: 113%
[39]
  IC50: 2.07 µM
  IC70: 2.75 µg/mL (≈ 7.6 µM)
  IC90: 17.4 µg/mL (≈ 47.9 µM)
[40]
  Activity: 81%
[41]
  IC50: 0.72 µM
  IC70: 0.605 µg/mL (≈ 1.67 µM)
  IC90: 4.12 µg/mL (≈ 11.4 µM)
[42]
  Activity: 41%
[43]
  Activity: 95%
[44]
  IC50: 7.92 µM
  IC70: 5 µg/mL (≈ 13.8 µM)
  IC90: 8.7 µg/mL (≈ 24 µM)
[45]
  Activity: 46%
[46]
  Activity: 106%
[47]
  Activity: 5%
[48]
  Activity: 16%
[49]
  Activity: 59%
[50]
  Activity: 117%
[51]
  IC50: 18.5 µM
  IC70: 13.9 µg/mL (≈ 38.3 µM)
  IC90: 28.9 µg/mL (≈ 79.6 µM)
[52]
  IC50: 8.99 µM
  IC70: 5.88 µg/mL (≈ 16.2 µM)
  IC90: 10.6 µg/mL (≈ 29.3 µM)
[53]
  Activity: 97%
[54]
  Activity: 6%
[55]
  IC50: 13.5 µM
  IC70: 7.76 µg/mL (≈ 21.4 µM)
  IC90: 12.3 µg/mL (≈ 33.9 µM)
